Assay results published in PubChem BioAssay.
Active and inactive are the calls of the source.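 Rule for the calls, unless noted: active = viability loss from added drug above about 55%, and viability with drug at most 40%, in both replicates (limit read from the data, passing the limit was not always enough); inconclusive = both conditions met in only one replicate; inactive = neither replicate meets both conditions.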

Experiments:
[1] = Her2 expression decrease, cell viability multiplex – SKBR3 breast tumor cells, AlphaScreen, ATP viability, primary screen (AID 461;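 active = Her2 level under about 52% in both replicate screens, with viability over 70% of control, limit read from the data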;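 for Her2 level: lower value means less Her2 protein in the cells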;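 for viability: percent of carrier control wells set as 100% viability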); settings: SKBR3 Her2 protein level, 18-24 h, measured here: SKBR3 viability, ATP luminescence, at 10 µM
[2] = target: Receptor tyrosine-protein kinase erbB-2 (Homo sapiens) (UniProt P04626); test: as above; settings: 18-24 h, at 10 µM, stronger effect = lower value
Chain of Receptor tyrosine-protein kinase erbB-2 (Homo sapiens) (P04626 whole entry, looked up): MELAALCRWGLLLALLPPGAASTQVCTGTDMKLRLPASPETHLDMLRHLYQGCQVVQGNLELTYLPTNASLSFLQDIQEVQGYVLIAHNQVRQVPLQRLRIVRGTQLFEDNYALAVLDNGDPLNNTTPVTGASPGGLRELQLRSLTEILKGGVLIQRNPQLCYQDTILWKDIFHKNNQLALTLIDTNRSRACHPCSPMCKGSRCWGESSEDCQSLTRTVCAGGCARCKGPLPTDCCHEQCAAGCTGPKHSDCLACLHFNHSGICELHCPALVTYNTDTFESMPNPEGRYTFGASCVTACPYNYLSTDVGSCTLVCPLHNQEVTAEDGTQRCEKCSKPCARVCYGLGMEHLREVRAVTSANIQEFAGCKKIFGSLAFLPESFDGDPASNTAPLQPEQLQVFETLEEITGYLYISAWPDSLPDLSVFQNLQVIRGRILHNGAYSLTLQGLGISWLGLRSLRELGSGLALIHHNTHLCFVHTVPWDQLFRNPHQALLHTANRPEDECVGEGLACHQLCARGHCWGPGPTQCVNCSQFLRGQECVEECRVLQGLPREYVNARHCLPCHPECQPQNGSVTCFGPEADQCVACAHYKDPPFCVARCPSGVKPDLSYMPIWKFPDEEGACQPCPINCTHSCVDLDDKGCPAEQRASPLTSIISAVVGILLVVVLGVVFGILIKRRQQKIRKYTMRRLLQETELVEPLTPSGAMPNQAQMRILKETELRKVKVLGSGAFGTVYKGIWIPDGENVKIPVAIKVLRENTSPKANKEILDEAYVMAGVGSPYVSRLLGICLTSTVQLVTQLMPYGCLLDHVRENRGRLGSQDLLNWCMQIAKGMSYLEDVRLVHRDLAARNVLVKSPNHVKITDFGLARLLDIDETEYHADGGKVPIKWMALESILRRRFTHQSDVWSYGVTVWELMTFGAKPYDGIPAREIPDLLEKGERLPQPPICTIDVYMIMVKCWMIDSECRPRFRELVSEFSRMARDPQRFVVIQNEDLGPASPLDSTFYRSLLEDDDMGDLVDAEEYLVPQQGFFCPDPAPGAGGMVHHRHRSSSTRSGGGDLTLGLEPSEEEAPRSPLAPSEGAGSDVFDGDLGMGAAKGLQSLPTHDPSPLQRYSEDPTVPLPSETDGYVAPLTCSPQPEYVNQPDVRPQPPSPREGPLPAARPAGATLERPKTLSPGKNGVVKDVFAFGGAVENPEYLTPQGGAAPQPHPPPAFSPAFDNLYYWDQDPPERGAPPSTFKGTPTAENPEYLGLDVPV

[3] = reduced viability of SK-BR-3 breast cancer cells – cell-based, 24 h, human, pilot screen (AID 572;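 active = viability at or below 10% of carrier control in both of two separate runs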;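 note: compound exposure lasted between 18 and 24 h rather than exactly 24 h; 100% = carrier-treated control wells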); settings: SK-BR-3 viability, CellTiter-Glo luminescence, at 10 µM, stronger effect = lower value
[4] = HUVEC growth inhibition – cell-based, human, primary screen (AID 575;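 active = viability at or below 30% in both replicate assays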;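 note: 100% = median of untreated cell wells with 0.1% DMSO on each plate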); settings: HUVEC proliferation, CellTiter-Glo luminescence, 72 h; at 10 µM; stronger effect = lower value
How it was run: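 Test system: HUVEC primary cells. Quantity: 1250 endothelial cells in each well. Dosing: single-point 10 µM, DMSO 0.1% final. Incubation: 72 h treatment at 37 °C. Measured by: CTG luminescence. Control set: DMSO cell controls and MePR drug controls. Plate: collagen-coated 384-well format.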

[5] = H69AR cell proliferation blockers – human, duplicate replicates, primary screen (AID 580;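 active = viability at or under a set limit in both replicates, limit being median viability minus 3 SD, cut at about 48% in these data, passing the limit was not always enough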;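 note: 100% = mean luminescence of untreated wells and 0% = no signal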); settings: H69AR lung tumor cells viability, ATP luminescence, 72 h; at 10 µM; stronger effect = lower value
[6] = MRP1 drug-resistance reversers in H69AR cells – cell-based, doxorubicin co-treatment, pilot screen (AID 601); settings: CellTiter-Glo, 72 h, at 10 µM; for differential viability (reversal): stronger effect = higher value
[7] = yeast transport mutant growth inhibition pilot in 384-well plates, post-Golgi transport modulator project (AID 636; in the data active = inhibition above about 31%); settings: absorbance 615 nm, about 18 h, stronger effect = higher value
[8] = growth suppression of yeast trafficking mutant, preliminary HTS, modulators of trafficking downstream of Golgi apparatus project, 1536-format plate, OD 615 nm (AID 637; in the data active = inhibition above about 30%); settings: yeast transport mutant growth, absorbance 615 nm, 18 h; stronger effect = higher value
[9] = H69AR cells + 2 uM doxorubicin, measured here: viability with 2 uM doxorubicin, stronger effect = lower value
[10] = H69AR cells, compound alone cytotoxicity

| Compound | viability [1] [%] | Her2 level [2] | viability [3] | viability [4] | viability [5] | differential viability (reversal) ([6]; H69AR cells + 2 uM doxorubicin) | viability [6, 9] [%] | viability [6, 10] [%] | inhibition [7] | inhibition [8] |
| --- | --- | --- | --- | --- | --- | --- | --- | --- | --- | --- |
| Cc1ccccc1N1CC(c2nc3ccccc3[nH]2)CC1=O (stereo not given) | 102 | 91.5% (inactive) | 102% (inactive) | 87.7% (inactive) | 96.1% (inactive) | -0.615% (inactive) | 96.7 | 96.1 | -0.92% (inactive) | -5.71% (inactive) |
| O=S(CC(O)COCc1ccc(Cl)cc1)c1ccccn1 (stereo not given) | 100 | 90.5% (inactive) | 100% (inactive) | 111% (inactive) | 93% (inactive) | 1.46% (inactive) | 91.5 | 93 | -1.95% (inactive) | -3.93% (inactive) |
| COc1ccc(C2C(C(C)=O)=C(O)C(=O)N2C)c(OC)c1 (stereo not given) | 102 | 104% (inactive) | 102% (inactive) | 109% (inactive) | 114% (inactive) | 22.1% (inactive) | 91.7 | 114 | 1.3% (inactive) | -0.83% (inactive) |
| Cc1cc(S(=O)(=O)n2cnc3ccccc32)c(C)cc1Cl | 86.5 | 120% (inactive) | 86.5% (inactive) | 99.1% (inactive) | 102% (inactive) | 9.41% (inactive) | 92.4 | 102 | -3.42% (inactive) | -3.97% (inactive) |
| CC1CCN(c2oc(-c3cccc4ccccc34)nc2C#N)CC1 | 104 | 72.5% (inactive) | 104% (inactive) | 81.7% (inactive) | 91.7% (inactive) | 9.42% (inactive) | 82.3 | 91.7 | -5.53% (inactive) | -7.33% (inactive) |
| CCOc1ccc2[nH]cc(C(=O)N3CCN(CC)CC3)c(=O)c2c1 | 98 | 104% (inactive) | 98% (inactive) | 91.2% (inactive) | 89.6% (inactive) | -14.2% (inactive) | 104 | 89.6 | 2.67% (inactive) | 19% (inactive) |
| Nc1nc(CSc2nc3ccccc3[nH]2)nc(N2CCOCC2)n1 | 96 | 100% (inactive) | 96% (inactive) | 109% (inactive) | 92.8% (inactive) | 0.96% (inactive) | 91.9 | 92.8 | -0.13% (inactive) | -3.83% (inactive) |
| Cn1c(C(=O)NCCC2=CCCCC2)cc2c(=O)n3ccccc3nc21 | 88 | 98.5% (inactive) | 88% (inactive) | 95.5% (inactive) | 96.1% (inactive) | 15.7% (inactive) | 80.4 | 96.1 | 0.26% (inactive) | -1.97% (inactive) |
| CC1Cc2ccccc2N1C(=O)c1cccnc1 (stereo not given) | 121 | 91.5% (inactive) | 121% (inactive) | 92.8% (inactive) | 98.1% (inactive) | 2.02% (inactive) | 96 | 98.1 | -2.21% (inactive) | -0.16% (inactive) |
| COc1ccc(-n2c(=O)cc(N3CCN(Cc4ccccc4)CC3)[nH]c2=O)cc1 | 87 | 105% (inactive) | 87% (inactive) | 94% (inactive) | 92.7% (inactive) | -17.5% (inactive) | 110 | 92.7 | 0.26% (inactive) | -4% (inactive) |
| CCOC(=O)N1CCC(Nc2c(-c3ccc(C)cc3)c(=O)c2=O)CC1 | 88.5 | 100% (inactive) | 88.5% (inactive) | 100% (inactive) | 94.5% (inactive) | 11.5% (inactive) | 83 | 94.5 | -8.42% (inactive) | -8.73% (inactive) |
| Fc1cccc(-c2cc3nc4c(c(N5CCN(c6cnccn6)CC5)n3n2)CCCC4)c1 | 104 | 78% (inactive) | 104% (inactive) | 86.9% (inactive) | 89.2% (inactive) | 5.59% (inactive) | 83.6 | 89.2 | -5.58% (inactive) | 0.16% (inactive) |
| CCN(C(=O)CN1CCN(c2ccccc2OC)CC1)c1c(N)n(Cc2ccccc2)c(=O)[nH]c1=O | 113 | 102% (inactive) | 113% (inactive) | 98.7% (inactive) | 100% (inactive) | 9.64% (inactive) | 90.8 | 100 | -8% (inactive) | -0.16% (inactive) |
| Cc1ccccc1-c1nc(CS(=O)(=O)CC(=O)NCc2ccccc2)c(C)o1 | 93.5 | 100% (inactive) | 93.5% (inactive) | 87.8% (inactive) | 96.5% (inactive) | 6.09% (inactive) | 90.4 | 96.5 | -7.07% (inactive) | -2.3% (inactive) |
| CCOc1ccccc1N(C(=O)c1ccco1)C(C(=O)NC1CCCC1)c1cccnc1 (stereo not given) | 84 | 104% (inactive) | 84% (inactive) | 101% (inactive) | 90.5% (inactive) | -6.1% (inactive) | 96.6 | 90.5 | -1.78% (inactive) | -2.54% (inactive) |
| O=C1NCC(COCc2ccccc2)O1 (stereo not given) | 110 | 96% (inactive) | 110% (inactive) | 103% (inactive) | 108% (inactive) | 18.5% (inactive) | 89.4 | 108 | -5.6% (inactive) | 0% (inactive) |

| Compound | viability [1] [%] | Her2 level [2] | viability [3] | viability [4] | viability [5] | differential viability (reversal) ([6]; H69AR cells + 2 uM doxorubicin) | viability [6, 9] [%] | viability [6, 10] [%] | inhibition [7] | inhibition [8] |
| --- | --- | --- | --- | --- | --- | --- | --- | --- | --- | --- |
| O=C(N1CCN(c2ccccc2F)CC1)C12CC3CC(CC(C3)C1)C2 | 88.5 | 87.5% (inactive) | 88.5% (inactive) | 93.7% (inactive) | 89.9% (inactive) | -8.84% (inactive) | 98.7 | 89.9 | -5.6% (inactive) | 3.97% (inactive) |
| CCOC(=O)N1CCN(CC(=O)Nc2c(C(=O)OC)[nH]c3cccc(Cl)c23)CC1 | 102 | 97.5% (inactive) | 102% (inactive) | 91.9% (inactive) | 86.6% (inactive) | -1.14% (inactive) | 87.8 | 86.6 | -6.08% (inactive) | 8.5% (inactive) |
| COc1ccc(N2C(=O)C3C4C=CC(C4)C3C2=O)nn1 (stereo not given) | 104 | 106% (inactive) | 104% (inactive) | 99.6% (inactive) | 99.2% (inactive) | 17.4% (inactive) | 81.8 | 99.2 | -0.91% (inactive) | -4.59% (inactive) |
| CN(C)Cc1cn(CCC(=O)O)c2ccccc12 | 96 | 106% (inactive) | 96% (inactive) | 88.5% (inactive) | 101% (inactive) | 2.96% (inactive) | 98.2 | 101 | -1.22% (inactive) | -1.8% (inactive) |
| CCCOc1ccccc1NC(=O)c1ccc(N)cc1 | 95 | 84% (inactive) | 95% (inactive) | 100% (inactive) | 98.2% (inactive) | 7.58% (inactive) | 90.6 | 98.2 | -5.53% (inactive) | -2.17% (inactive) |
| C=CCSc1nc2c(c(=O)[nH]c(=O)n2C)n1CC | 78.5 | 74% (inactive) | 78.5% (inactive) | 85.7% (inactive) | 93.2% (inactive) | 7.82% (inactive) | 85.3 | 93.2 | -5.54% (inactive) | -3.11% (inactive) |
| COc1cc(/C=N/n2c(C)nnc2C)cc(OC)c1OC | 104 | 95% (inactive) | 104% (inactive) | 105% (inactive) | 103% (inactive) | 19.3% (inactive) | 83.6 | 103 | -0.53% (inactive) | 5.74% (inactive) |
| O=C(CN(Cc1ccc(F)cc1)C(=O)Cn1nnc2ccccc21)NCC1CCCO1 (stereo not given) | 110 | 90.5% (inactive) | 110% (inactive) | 118% (inactive) | 90.3% (inactive) | 4.51% (inactive) | 85.8 | 90.3 | 0.13% (inactive) | -1.64% (inactive) |
| Cc1ccc(S(=O)(=O)N2CCN(C(=O)CSc3nnnn3C)C2)cc1 | 110 | 104% (inactive) | 110% (inactive) | 85.3% (inactive) | 102% (inactive) | 1.78% (inactive) | 101 | 102 | -0.66% (inactive) | 0.17% (inactive) |
| O=c1/c(=C/c2ccco2)sc2nc(-c3ccccc3Br)nn12 | 97 | 89.5% (inactive) | 97% (inactive) | 99.8% (inactive) | 92.4% (inactive) | 4.5% (inactive) | 87.9 | 92.4 | -6.8% (inactive) | 1.64% (inactive) |
| C(#Cc1ccccc1)Cn1nnc2ccccc21 | 80.5 | 86.5% (inactive) | 80.5% (inactive) | 99% (inactive) | 83.1% (inactive) | 7.46% (inactive) | 75.6 | 83.1 | 0.9% (inactive) | 4.33% (inactive) |
| O=C1CCC(c2ccccc2)N1C(=O)c1cccnc1 (stereo not given) | 129 | 95.5% (inactive) | 129% (inactive) | 105% (inactive) | 98.8% (inactive) | 8.63% (inactive) | 90.2 | 98.8 | -6.58% (inactive) | -4.29% (inactive) |
| Cc1c(C#N)c(N)c(C(=O)c2ccccc2)n1Cc1ccccc1 | 83.5 | 122% (inactive) | 83.5% (inactive) | 97.3% (inactive) | 87.4% (inactive) | 0.08% (inactive) | 87.3 | 87.4 | -7.57% (inactive) | -16.4% (inactive) |
| COc1cc(C2c3c(n[nH]c3C)C(=O)N2c2ccc(C)cc2)ccc1O (stereo not given) | 113 | 73% (inactive) | 113% (inactive) | 88.9% (inactive) | 101% (inactive) | 3.7% (inactive) | 97 | 101 | -3.87% (inactive) | -2.3% (inactive) |
| COCc1nnc(NS(=O)(=O)c2ccc(Br)cc2)s1 | 99.5 | 92% (inactive) | 99.5% (inactive) | 108% (inactive) | 91.3% (inactive) | -4.46% (inactive) | 95.8 | 91.3 | -5.2% (inactive) | -1.75% (inactive) |
| Cn1c(=O)c2c3c(sc2n2c(SCC(=O)c4ccc(Cl)cc4)nnc12)COC(C)(C)C3 | 119 | 102% (inactive) | 119% (inactive) | 76.6% (inactive) | 79.7% (inactive) | 23.3% (inactive) | 56.4 | 79.7 | -0.91% (inactive) | -2.7% (inactive) |
